Measurements: ChEMBL document CHEMBL4145556, “Carbazole-, Aspidofractinine-, and Aspidocarpamine-Type Alkaloids from Pleiocarpa pycnantha” (J Nat Prod, 2018)

Legend:
[1] = system: HEK293; test: Cytotoxicity against HEK293 cells assessed as reduction in cell viability by CMFDA dye based fluorescence assay; settings: human
Summary of the method: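 Viability of HEK293/NF-κB-luc cells was tracked with 2.5 μM CMFDA loaded 1 h before seeding at 10^4 cells/well. After overnight incubation, samples were added with 20 ng/mL TNF-α for 5 h. Fluorescence was read after lysis. Duplicate wells, three independent experiments.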

[2] = Inhibition of TNFalpha stimulated NF-kappaB (unknown origin) expressed in HEK293 cells after 5 hrs by luciferase reporter gene based luminescence assay; assay type: cell-based; settings: Homo sapiens, HEK293, 5 h
Summary of the method: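 HEK293/NF-κB-luc cells loaded 1 h with 2.5 μM CMFDA, seeded at 10^4 cells/well and incubated overnight. Samples were added, with TNF-α stimulation at 20 ng/mL for 5 h. After lysis, fluorescence was read, then luciferase luminescence. Luminescence was normalized to each well's fluorescence and IC50 derived. Duplicate wells, three independent experiments.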

Row | SMILES | Activity [1] | IC50 [2]
1 | COC(=O)c1nccc2c1[nH]c1ccccc12 | Non-Toxic | > 50 µM
2 | O=c1cc(-c2ccc(Br)cc2)oc2ccccc12 | Non-Toxic | –
3 | C/C=C1/COC(=O)[C@@H]2[C@H]1C[C@@H]1NCCc3c1n2c1ccccc31 | Non-Toxic | 9.4 µM
4 | COC(=O)[C@@H]1C[C@@]23CCCN4CC[C@@]5(c6ccccc6N(C)[C@]15CC2)[C@@H]43 | Non-Toxic | 8.8 µM
5 | C/C=C1/C[N@+]2(C)C3Cc4c([nH]c5ccc(O)cc45)[C@@H]2C[C@H]1[C@@H]3CO | Non-Toxic | > 50 µM
6 | C[C@H]1NCCc2c1cc1c([nH]c3ccccc31)c2CO | Non-Toxic | > 50 µM
7 | C=C1C(=O)O[C@@H]2C3O[C@]3(C)CC/C=C(\C)CC[C@@H]12 (stereo partly drawn) | Non-Toxic | 0.4 µM
